The values that follow come from ChEMBL document CHEMBL4680093 (J Med Chem, 2016).

Structures are written as SMILES.

Broadly, the inhibition in vivo is how much of the control response was suppressed. For orientation: IC50 means the concentration needed to halve the response being measured. The Cmax is the peak of the concentration-time curve. The half-life is how long it takes for the measured level to halve. The NOAEL is the highest tested level that showed no adverse finding. One may read the EC50 as the concentration that produces a half-maximal response. As usually defined, the clearance is the volume of plasma or blood freed of the substance per unit of time.

The nature of data set [1]: Drug level in mouse liver at 10 mg/kg, po measured after 2 hrs post dose. It counts as ADME, organism-based. Particulars: in vivo. A digest of the protocol:
(§1)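 C57BL/6 mice given a single oral 10 mg/kg dose in 0.5% methylcellulose plus 1% Tween80. Sacrifice at 2 h post-dose, with collection of brain, liver, adipose and plasma. Compound concentration expressed as nmol/g, along with tissue/plasma ratio.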

Data set [2] in a line: In-vivo inhibition of 11beta-HSD1 activity in C57BL/6 mouse liver assessed as reduction in cortisone to-cortisol conversion at 3 mg/kg, po measured after 6 hrs by ELISA. The format is functional. Particulars: C57BL/6, Liver. The essentials: (§2)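 Male C57BL/6 mice dosed orally once at 3, 10 or 30 mg/kg in sterile water containing 0.5% methylcellulose and 1% Tween80, then sacrificed at 2 or 6 h. Liver and epididymal fat pads incubated ex vivo in culture medium containing cortisone. Cortisol formed was measured by ELISA and reported as % inhibition versus vehicle.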
In general terms: An ELISA detects its analyte on a solid surface through an enzyme-linked reagent.

In data set [3] the test system is Mus musculus. The data set can be described thus: Improvement in lipid profile in C57BL/6-Lep^ob (ob/ob) mouse assessed as LDL cholesterol level at 20 mg/kg, po dosed once daily for 25 days co-treated with 300 mg/kg. po QD for 25 days metformin (reference value: 30.3 +/- 0.8 mg/dl). Particulars: time 25 day.
For another data set, the target named is Cytochrome P450 2C19 (Homo sapiens, UniProt P33261). The data set is described as follows: Inhibition of CYP2C19 in pooled human liver microsomes using mephenytoin as substrate in presence of NADPH incubated for 10 mins by LC-MS/MS analysis.
Sequence of Cytochrome P450 2C19 (P33261 whole entry): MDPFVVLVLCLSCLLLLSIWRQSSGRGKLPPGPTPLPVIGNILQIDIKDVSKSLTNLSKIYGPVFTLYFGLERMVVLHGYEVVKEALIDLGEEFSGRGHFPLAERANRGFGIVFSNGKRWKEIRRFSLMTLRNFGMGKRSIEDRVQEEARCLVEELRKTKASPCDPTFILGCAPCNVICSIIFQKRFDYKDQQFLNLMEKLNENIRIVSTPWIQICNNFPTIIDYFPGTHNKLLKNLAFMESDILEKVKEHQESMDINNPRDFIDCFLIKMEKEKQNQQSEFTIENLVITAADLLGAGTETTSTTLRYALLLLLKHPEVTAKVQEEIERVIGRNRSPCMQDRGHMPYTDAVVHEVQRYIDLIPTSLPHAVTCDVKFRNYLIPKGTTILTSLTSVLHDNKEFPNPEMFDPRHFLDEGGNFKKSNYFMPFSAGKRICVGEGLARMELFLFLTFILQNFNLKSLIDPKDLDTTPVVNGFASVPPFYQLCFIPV
Data set [4] can be described thus: Volume of distribution at steady state in mouse at 1 mg/kg, iv. Particulars: in vivo, read-out: Vdss. It counts as ADME, organism-based. A digest of the protocol: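 Single-dose PK study. The iv dose was given in 10% hydroxypropyl-β-cyclodextrin and the oral dose in 0.5% methylcellulose/1% Tween80. Mouse and rat received 1 mg/kg iv and 5 mg/kg po. Dog received 0.5 mg/kg iv and 4 mg/kg po. CL, Vss, t1/2, AUC, Cmax, tmax and F were derived.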

The subject of data set [5] is Mus musculus. The data set can be described thus: In-vivo inhibition of 11beta-HSD1 activity in C57BL/6 mouse liver assessed as reduction in cortisone to-cortisol conversion at 3 to 30 mg/kg, po measured after 2 to 6 hrs by ELISA. It counts as functional, organism-based. The note with it: dose 3-30 mg/kg, time 2-6 hrs. The essentials:
as §2

A short description of data set [6]: Cmax in mouse at 5 mg/kg, po. It counts as ADME, organism-based. Also on record: route oral, dose 5 mg/kg. Particulars: in vivo.
The target of another data set is Cytochrome P450 2D6 (Homo sapiens, UniProt P10635). The data set can be described thus: Inhibition of CYP2D6 in pooled human liver microsomes using dextromethorphan as substrate in presence of NADPH incubated for 10 mins by LC-MS/MS analysis. (In general: Microsomes from liver hold many membrane-bound enzymes, among them those of drug oxidation.)
Sequence of Cytochrome P450 2D6 (P10635 whole entry): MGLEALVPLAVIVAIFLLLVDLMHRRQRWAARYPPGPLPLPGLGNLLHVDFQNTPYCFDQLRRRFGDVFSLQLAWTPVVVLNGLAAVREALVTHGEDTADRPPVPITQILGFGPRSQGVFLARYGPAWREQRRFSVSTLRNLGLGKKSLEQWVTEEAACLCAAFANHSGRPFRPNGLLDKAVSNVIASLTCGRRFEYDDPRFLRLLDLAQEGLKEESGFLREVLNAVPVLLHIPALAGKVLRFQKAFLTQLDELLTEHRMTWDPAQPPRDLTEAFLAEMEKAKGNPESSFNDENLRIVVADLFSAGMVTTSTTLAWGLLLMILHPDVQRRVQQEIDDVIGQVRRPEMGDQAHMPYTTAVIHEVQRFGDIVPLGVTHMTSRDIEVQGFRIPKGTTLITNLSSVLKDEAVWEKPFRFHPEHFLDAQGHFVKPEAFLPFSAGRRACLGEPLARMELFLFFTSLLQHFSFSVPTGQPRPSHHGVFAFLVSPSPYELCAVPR
The nature of data set [7]: Half life in mouse at 1 mg/kg, iv. The format is ADME, organism-based. Particulars: in vivo.
Data set [8] in a line: Toxicity in male dog during 4-week repeated once daily oral-dose toxicity study. The arrangement: species or system Canis lupus familiaris. Particulars: in vivo, time 4 weeks. A digest of the protocol:
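Dogs of both sexes were dosed orally once daily for 4 weeks at 25, 100 and 400 mg/kg. Toxicity was assessed and the NOAEL determined.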

In another data set the target is T1, Glucocorticoid receptor (Homo sapiens, UniProt P04150).
T1 sequence (P04150 whole entry): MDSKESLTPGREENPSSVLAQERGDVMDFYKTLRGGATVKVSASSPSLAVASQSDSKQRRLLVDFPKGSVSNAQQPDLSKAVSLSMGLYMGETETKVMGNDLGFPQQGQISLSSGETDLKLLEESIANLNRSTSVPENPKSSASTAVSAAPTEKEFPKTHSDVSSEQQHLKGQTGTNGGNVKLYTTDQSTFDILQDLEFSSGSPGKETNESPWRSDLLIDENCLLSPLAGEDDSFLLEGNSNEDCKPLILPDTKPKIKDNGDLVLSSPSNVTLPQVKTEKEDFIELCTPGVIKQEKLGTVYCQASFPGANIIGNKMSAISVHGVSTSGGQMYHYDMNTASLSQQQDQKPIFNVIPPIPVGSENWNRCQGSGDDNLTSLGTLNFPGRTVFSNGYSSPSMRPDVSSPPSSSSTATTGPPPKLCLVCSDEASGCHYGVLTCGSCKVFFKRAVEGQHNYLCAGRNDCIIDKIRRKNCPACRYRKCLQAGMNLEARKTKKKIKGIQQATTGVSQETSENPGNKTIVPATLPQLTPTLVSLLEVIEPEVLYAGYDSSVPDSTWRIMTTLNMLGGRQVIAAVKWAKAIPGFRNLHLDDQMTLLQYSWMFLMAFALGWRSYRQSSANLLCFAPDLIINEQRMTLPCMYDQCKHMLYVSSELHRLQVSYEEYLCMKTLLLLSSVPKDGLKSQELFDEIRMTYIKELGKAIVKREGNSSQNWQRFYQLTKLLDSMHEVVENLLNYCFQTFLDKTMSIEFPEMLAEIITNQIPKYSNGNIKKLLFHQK
The data set can be described thus: Agonist activity at glucocorticoid receptor (unknown origin).

Data set [9] in a line: Inhibition of PDE3 (unknown origin). Also on record: species or system Homo sapiens.
Data set [10] can be described thus: Ratio of drug level in brain to plasma of mouse at 10 mg/kg, po measured after 2 hrs post dose. The format is ADME, organism-based. Particulars: read-out: BPR. A digest of the protocol: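 C57BL/6 mice received a single oral dose of 10 mg/kg in 0.5% methylcellulose/1% Tween80. Animals were sacrificed 2 h post-dose. Compound was measured in brain, liver, adipose and plasma (nmol/g), and tissue/plasma ratios were calculated.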

Data set [11] can be described thus: Drug level in mouse adipose tissue at 10 mg/kg, po measured after 2 hrs post dose. It counts as ADME, organism-based. Particulars: in vivo. The essentials:
as §1

Data set [12] in a line: Reduction in nonfasting blood glucose level in C57BL/6-Lep^ob (ob/ob) mouse at 20 mg/kg, po dosed once daily for 25 days relative to control. The arrangement: scale not given: the % may be the effect or the level left. The note with it: time 25 day.
In data set [13] the target is T2, UDP-glucuronosyltransferase 1A1 (Homo sapiens, UniProt P22309).
T2 sequence (P22309 whole entry): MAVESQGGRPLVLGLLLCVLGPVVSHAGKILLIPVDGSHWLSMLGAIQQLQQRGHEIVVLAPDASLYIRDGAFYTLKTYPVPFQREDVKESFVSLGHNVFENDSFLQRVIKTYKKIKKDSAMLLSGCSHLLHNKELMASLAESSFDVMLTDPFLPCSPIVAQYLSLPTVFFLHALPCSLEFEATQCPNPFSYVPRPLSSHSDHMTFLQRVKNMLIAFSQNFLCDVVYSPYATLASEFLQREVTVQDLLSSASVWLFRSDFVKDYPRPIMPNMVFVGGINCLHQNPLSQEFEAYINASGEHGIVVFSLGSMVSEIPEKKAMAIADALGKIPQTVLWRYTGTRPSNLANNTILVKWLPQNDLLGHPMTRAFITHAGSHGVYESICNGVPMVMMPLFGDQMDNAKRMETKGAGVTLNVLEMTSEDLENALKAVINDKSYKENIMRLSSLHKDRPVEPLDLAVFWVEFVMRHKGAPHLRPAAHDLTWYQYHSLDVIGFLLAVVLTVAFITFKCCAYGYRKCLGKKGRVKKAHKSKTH
The data set is described as follows: Inhibition of UGT1A1 (unknown origin). The format is ADME.

A short description of data set [14]: Clearance in dog at 0.5 mg/kg, iv. The format is ADME, organism-based, Canis lupus familiaris. Particulars: in vivo.

Consider `C[C@@H]1CN(c2ccc(S(C)(=O)=O)cc2F)CCN1c1nccc(C(=O)NC2C3CC4CC2CC(O)(C4)C3)n1` (some centres not stated), for which the results for the Drug uptake in data set [1] and in [11] were 31 nmol/g and 6.64 nmol/g, respectively. The inhibition in vivo at 3 mg/kg in [2] was found to be 71%. For the same compound, the Activity in the data set on Mus musculus [3] was found to be 17.2 mg/dL; in [12] it was 26%. In addition, the IC50 at Cytochrome P450 2C19 was above 10 µM; at Cytochrome P450 2D6, above 10 µM; in data set [9], 5.4 µM; in data set [13], 5.6 µM. For the same compound, the Vd in data set [4] was 1.1 L/kg. Besides, the inhibition result with Mus musculus [5] was “Dose-dependent effect”. In data set [6], this compound displayed a Cmax of 2210 ng/mL. The half-life in data set [7] is 102 min. Further, the NOAEL at 672 h in [8] was 400 mg/kg. This compound also displayed an EC50 on Glucocorticoid receptor above 5 µM. Moreover, the Kp at 2 h in data set [10] turned out to be 0.04. For the same compound, the clearance in data set [14] was 6 mL/min/kg.
